From PubChem BioAssay AID602126 (Broad Institute, 2011)
Active and inactive are the calls of the source.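 The calls were made as follows: active = compounds cutting cell ATP light whose fitted AC50 is at most double the top dose tried; inconclusive = flat moderate signal loss, or an unreliable curve fit; inactive = the rest.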

Legend:
[1] = cytotoxicity in ldlA[mSR-BI] CHO cells, dose response, cytotoxicity control for SR-BI HDL uptake inhibitor project, cell-based, CellTiter-Glo luminescence, 24 h, dry powder, set 5 (AID 602126); conditions: ldlA[mSR-BI] CHO cells viability, CellTiter-Glo ATP luminescence, 24 h; at 35 µM (top of the series)
How it was run: (§1)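 Technique: CellTiter-Glo ATP luminescence; System: ldlA[mSR-BI] cells, cell viability measurement; Amount: 4,000 ldlA[mSR-BI] cells per well; Incubation: 24 h compound exposure at 37 °C, then 10 min with detection reagent.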

[2] = tested on: ldlA[mSR-BI] CHO cells viability, CellTiter-Glo ATP luminescence, 24 h; test: as above
How it was run: as §1

Structure (SMILES)	activity change, negative = cytotoxicity [1]	AC50 [2]
O=C(Nc1ccc(-c2nc3ccc(NC(=O)c4ccccc4[N+](=O)[O-])cc3[nH]2)cc1)c1ccccc1[N+](=O)[O-]	-15.1% (inactive)	
CCNC(=O)N1CCc2cc(-c3csc(NC(=O)c4cc(OC)cc(OC)c4)n3)ccc21		60 µM
O=C(Nc1nc(-c2ccc3c(c2)CCN3C(=O)C2CC2)cs1)c1ccco1	-26.1% (inactive)	
CCC(=O)N1CCc2cc(-c3csc(NC(=O)C4CCCC4)n3)ccc21	0.408% (inactive)	
C[C@H]1CN([C@@H](C)CO)C(=O)c2cccc(NC(=O)Nc3ccccc3)c2O[C@@H]1CN(C)Cc1ccc(C(F)(F)F)cc1	-30.4% (inactive)	
Cc1cc(SC(C)C(=O)Nc2ncc(Cl)cc2Cl)nc2ccccc12 (stereo unspecified)		35.1 µM
O=C(CN(C(=O)Cn1nnc(-c2ccc3c(c2)OC(F)(F)O3)n1)C1CCCCC1)NC1CCCC1		> 70 µM (inactive)
CCOC(=O)N1CCC(NC(=O)c2ccc3c(c2)N(Cc2ccc(F)cc2)CCS3)CC1		65.5 µM
CCCN1CCc2cc(-c3csc(NC(=O)c4cc(OC)cc(OC)c4)n3)ccc21		> 70 µM (inactive)
CCC(=O)N1CCc2cc(-c3coc(NC(=O)c4ccco4)n3)ccc21	-8.19% (inactive)	
CCC(=O)Nc1ccc(-c2csc(NC(=O)c3cccc(OC)c3)n2)cc1		> 70 µM (inactive)
COc1ccc(-c2nc(CC(=O)N(C3CCCCC3)C(C)C(=O)NC3CCCC3)cs2)cc1OC (stereo unspecified)		67 µM
C[C@H]1CN([C@@H](C)CO)C(=O)c2cc(NC(=O)Nc3ccccc3)ccc2O[C@@H]1CN(C)Cc1ccc(Cl)c(Cl)c1		57 µM
CC(C(=O)NC1CCCC1)N(C(=O)Cn1nnc(-c2cccc(F)c2)n1)C1CCCCC1 (stereo unspecified)		> 70 µM (inactive)
O=C(Nc1cc(Cl)ccc1Cl)c1cc(Cl)ccc1NS(=O)(=O)c1ccc(Cl)c([N+](=O)[O-])c1		17.3 µM
C[C@@H]1CN([C@@H](C)CO)C(=O)c2cc(NC(=O)Cc3cn(C)c4ccccc34)ccc2O[C@@H]1CN(C)S(=O)(=O)c1ccc(Cl)cc1		> 70 µM (inactive)
O=C(Nc1cccc(NC(=O)c2cc([N+](=O)[O-])ccc2Cl)n1)c1cc([N+](=O)[O-])ccc1Cl		21.9 µM
Cc1ccccc1NC(=O)NCC1CCN(c2ccc(S(=O)(=O)N3CCOCC3)cc2)CC1		58.3 µM
O=C(Nc1ccc(-c2nc3cc(NC(=O)c4ccccc4[N+](=O)[O-])ccc3o2)cc1)c1ccccc1[N+](=O)[O-]		36.3 µM
COc1cc(OC)cc(C(=O)Nc2nc(-c3ccc4c(c3)CCN4C(C)=O)cs2)c1		> 70 µM (inactive)
CCC(=O)N1CCc2cc(-c3csc(NC(=O)c4cc(OC)cc(OC)c4)n3)ccc21		> 70 µM (inactive)

Structure (SMILES)	activity change, negative = cytotoxicity [1]	AC50 [2]
O=C(CN(C(=O)Cn1nnc(-c2ccc3c(c2)OCO3)n1)C1CCCCC1)NC1CCCC1		> 70 µM (inactive)
CCC(=O)N1CCc2cc(-c3csc(N(C)C(=O)c4cc(OC)cc(OC)c4)n3)ccc21		15.1 µM
CCn1c(COc2c(C)cccc2C)nnc1SCC(=O)N1CCN(c2ccccc2)CC1		65.2 µM
C[C@@H]1CN([C@H](C)CO)C(=O)c2cc(NC(=O)Cc3cn(C)c4ccccc34)ccc2O[C@@H]1CN(C)S(=O)(=O)c1ccc(F)cc1		50.8 µM
C[C@@H]1CN([C@H](C)CO)C(=O)c2cc(NC(=O)Cc3cn(C)c4ccccc34)ccc2O[C@H]1CN(C)S(=O)(=O)c1ccccc1		49.8 µM
COc1ccc(-c2nnn(CC(=O)N(CC(=O)NC3CCCC3)C3CCCCC3)n2)cc1OC		> 70 µM (inactive)
C=CCN1CCc2cc(-c3csc(NC(=O)c4ccco4)n3)ccc21		57.7 µM
COc1cccc(-c2csc(N3CCN(C(=S)Nc4cccc(Cl)c4)CC3)n2)c1		51.7 µM
CC(C(=O)NC1CCCC1)N(C(=O)Cn1nnc(-c2ccc(Cl)c(Cl)c2)n1)C1CCCCC1 (stereo unspecified)		37 µM
C[C@H]1CN([C@@H](C)CO)C(=O)c2cccc(N(C)C)c2O[C@@H]1CN(C)Cc1ccc(Cl)c(Cl)c1		> 70 µM (inactive)
CCC(=O)N1CCc2cc(-c3csc(NC(=O)c4cccc(OC)n4)n3)ccc21		66.5 µM
CCC(=O)N1CCc2cc(-c3csc(NC(=O)c4ccco4)n3)ccc21		> 70 µM (inactive)
CC(C(=O)NC1CCCC1)N(C(=O)Cn1nnc(-c2ccc3c(c2)OC(F)(F)O3)n1)C1CCCCC1 (stereo unspecified)		55.2 µM
CCOc1ccccc1/C=C/c1onc(C)c1S(=O)(=O)N1CCC(C(=O)NC(C)(C)C)CC1		> 70 µM (inactive)
CC(C)C(=O)N1CCc2cc(-c3csc(NC(=O)c4ccco4)n3)ccc21		> 70 µM (inactive)
O=C(Nc1cc(C(F)(F)F)ccc1Cl)c1ccccc1NS(=O)(=O)c1ccc(Cl)cc1		0.285 µM
CCC(=O)N1CCc2cc(-c3csc(NC(=O)c4cccc(OC)c4)n3)ccc21		> 70 µM (inactive)
CCC(=O)N1CCc2cc(-c3csc(NC(=O)c4cc(OC)c(OC)c(OC)c4)n3)ccc21		> 70 µM (inactive)
COc1cc(OC)cc(C(=O)Nc2nc(-c3ccc4c(c3)CCN4)cs2)c1		46.5 µM
C[C@H]1CN([C@@H](C)CO)C(=O)c2cc(NC(=O)Cc3cn(C)c4ccccc34)ccc2O[C@H]1CN(C)S(=O)(=O)c1ccc(Cl)cc1		> 70 µM (inactive)
O=C(Nc1ccccc1Cl)c1ccccc1NS(=O)(=O)c1ccccc1		37.2 µM

Structure (SMILES)	activity change, negative = cytotoxicity [1]	AC50 [2]
C[C@H]1CN([C@@H](C)CO)C(=O)c2cc(NC(=O)Cc3cn(C)c4ccccc34)ccc2O[C@@H]1CN(C)S(=O)(=O)c1ccc(Cl)cc1		> 70 µM (inactive)
CCCCCCC1CCC/C1=N\NC(N)=S (stereo unspecified)		2.13 µM
O=C(Nc1ccc(-c2nc3ccc(NC(=O)c4ccc(Cl)cc4)cc3[nH]2)cc1)c1ccc(Cl)cc1		1.3 µM
CS(=O)(=O)N1CCc2cc(-c3csc(NC(=O)c4ccco4)n3)ccc21		> 70 µM (inactive)
O=C(Nc1ccc(Cl)cc1C(=O)c1ccc(Cl)cc1)c1cc(Br)ccc1NS(=O)(=O)c1ccc(Cl)cc1		4.98 µM
COC(=O)N1CCc2cc(-c3csc(NC(=O)c4cc(OC)cc(OC)c4)n3)ccc21		> 70 µM (inactive)
COc1cc(OC)cc(C(=O)Nc2nc(-c3ccc4[nH]ccc4c3)cs2)c1		15.6 µM
C[C@H]1CN([C@@H](C)CO)C(=O)c2cccc(NC(=O)Nc3ccccc3)c2O[C@@H]1CN(C)Cc1ccccc1		> 70 µM (inactive)
C[C@H](CO)N1C[C@H](C)[C@@H](CN(C)S(=O)(=O)c2ccc(Cl)cc2)Oc2ccc(NC(=O)Cc3cn(C)c4ccccc34)cc2C1=O		> 70 µM (inactive)
COc1ccc(-c2cc(CC(=O)N(C3CCCCC3)C(C)C(=O)NC3CCCC3)no2)cc1OC (stereo unspecified)		> 70 µM (inactive)
C[C@@H]1CN([C@H](C)CO)C(=O)c2cc(NC(=O)Cc3cn(C)c4ccccc34)ccc2O[C@@H]1CN(C)S(=O)(=O)c1ccc(Cl)cc1		> 70 µM (inactive)
Cc1cc(C)n(CC(=O)NC2CCCc3c2cnn3-c2ccc(C)c(C)c2)n1 (stereo unspecified)		> 70 µM (inactive)
CCC(=O)N1CCc2cc(-c3cn4ccccc4n3)ccc21		15.8 µM
C[C@H]1CN([C@@H](C)CO)C(=O)c2cccc(NC(=O)Nc3ccc(F)cc3)c2O[C@@H]1CN(C)Cc1ccc(Cl)c(Cl)c1		21.6 µM
CC(C(=O)NC1CCCC1)N(C(=O)Cn1nnc(-c2ccc3c(c2)OCO3)n1)C1CCCCC1 (stereo unspecified)		53 µM
O=C(Nc1nc(-c2ccc3c(c2)CCN3)cs1)c1ccco1		> 70 µM (inactive)
C[C@H](CO)N1C[C@H](C)[C@H](CN(C)S(=O)(=O)c2ccc(F)cc2)Oc2ccc(NC(=O)Cc3cn(C)c4ccccc34)cc2C1=O		> 70 µM (inactive)
COc1ccc([C@H]2CC(=O)C=C(c3cccc4c3sc3ccccc34)C2)cc1OC		> 70 µM (inactive)
O=C(Nc1ccc(-c2nc3cc(NC(=O)c4ccccc4Cl)ccc3o2)cc1)c1ccccc1Cl		43.9 µM
CC(C)NC(=O)Nc1cccc2c1O[C@H](CN(C)Cc1ccc(Cl)c(Cl)c1)[C@@H](C)CN([C@@H](C)CO)C2=O		> 70 µM (inactive)
COc1cc(OC)cc(C(=O)Nc2nc(-c3ccc4c(c3)CCN4C(=O)CN(C)C)cs2)c1		20.2 µM

Structure (SMILES)	activity change, negative = cytotoxicity [1]	AC50 [2]
O=C(Nc1ccc(-c2nc3ccc(NC(=O)c4ccccc4)cc3[nH]2)cc1)c1ccccc1		2.63 µM
C[C@@H]1CN([C@@H](C)CO)C(=O)c2cc(NC(=O)Cc3cn(C)c4ccccc34)ccc2O[C@@H]1CN(C)S(=O)(=O)c1ccc(F)cc1		> 70 µM (inactive)
O=C(Nc1ccccc1)c1ccccc1NS(=O)(=O)c1ccc(Cl)cc1		32.5 µM
COC(=O)c1cn(C(=O)c2cccc3ccccc23)c2ccccc12		38 µM
COc1cc(OC)cc(C(=O)Nc2nc(-c3ccc4c(c3)CCN4C(=O)OC(C)(C)C)cs2)c1		> 70 µM (inactive)
CCc1cc2cc3c(cc2nc1SCC(=O)OC(C)C)OCO3		> 70 µM (inactive)
CCC(=O)N1CCc2cc(-c3csc(NC(=O)C4CCCO4)n3)ccc21 (stereo unspecified)		46.5 µM
CCC(=O)N1CCc2cc(-c3csc(NC(=O)c4cccc(OC(F)(F)F)c4)n3)ccc21		> 70 µM (inactive)
COc1ccc(-c2nnn(CC(=O)N(C3CCCCC3)C(C)(C)C(=O)NC3CCCC3)n2)cc1OC		> 70 µM (inactive)
O=C(CN(C(=O)Cn1nnc(-c2ccc(Cl)c(Cl)c2)n1)C1CCCCC1)NC1CCCC1		46.2 µM
CCC(=O)N1CCc2cc(-c3csc(NC(=O)c4cccs4)n3)ccc21		64.4 µM
CCC(=O)Nc1ccc(-c2csc(N)n2)cc1		> 70 µM (inactive)
CC(C(=O)NC1CCCC1)N(C(=O)Cn1nnc(-c2ccc(Cl)cc2)n1)C1CCCCC1 (stereo unspecified)		> 70 µM (inactive)
O=C(Nc1cc(Cl)ccc1Cl)c1cc(Br)ccc1NS(=O)(=O)c1ccc(Cl)c([N+](=O)[O-])c1		21 µM
N#Cc1sc2nc(C3CC3)cc(-c3ccc(Cl)cc3)c2c1N		63.1 µM
COCC(=O)N1CCc2cc(-c3csc(NC(=O)c4cc(OC)cc(OC)c4)n3)ccc21		> 70 µM (inactive)
CCc1sc(N2C(=O)C3C4CCC(C4=C(C)C)C3C2=O)nc1-c1ccccc1 (stereo unspecified)		> 70 µM (inactive)
COc1ccc(OC)c(CCNC(=O)c2ccc3c(c2)N(Cc2ccc(F)cc2)CCS3)c1		> 70 µM (inactive)
